The text below walks through data of publication PMC10072273 (International Journal of Nanomedicine, 2023).

Test [1] deals with BTK. Kind of test: mRNA expression. The format is cell-based, human. The note with it: RAJI cells, ibrutinib, 24 h. In a few lines:
(§1)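 RAJI cells treated 24 h with test nanomaterial (347, 174, 84 µM) or reference BTK inhibitor (30, 15 µM). Total RNA extracted with TRIzol and 1 µg reverse-transcribed. qPCR run as 95°C 60 s, then 40 cycles of 95°C 15 s, primer-specific annealing 30 s, 72°C 30 s, with melt-curve check. Expression by 2−ΔΔCT vs HPRT1. ≥4 experiments, mean ± SD, ANOVA with Dunnett's test vs untreated.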

Test [2] relates to p62. Kind of test: mRNA expression. To be noted: RAJI cells, ibrutinib 15 µM, 24 h. The format is cell-based, human. In a few lines:
as §1

Test [3] deals with K562 cells. Kind of test: Cytotoxicity. The note with it: Homo sapiens, K562, 72 h, read-out: Antiproliferative activity IC50, K562 cells. Format: cell-based. The gist of the method:
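K562 cells were grown in RPMI-1640 with 10% heat-inactivated FBS and penicillin/streptomycin at 37°C, 5% CO2. Seeded at 8,000 cells/well, rested 24 h, then exposed 72 h to a concentration series. MTS reagent was added in phenol-red-free DMEM for 1 h at 37°C and absorbance read at 490 nm. Response was taken relative to control and IC50 fitted. Triplicates per experiment, 3–4 experiments.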

Test [4] has as its system c-Myc. The experiment in a line: Immunoblotting in RAJI cells after anti-IgM stimulation. The format is cell-based, human. To be noted: 20 µM ibrutinib, 24 h. The gist of the method:
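RAJI cells seeded at 500,000 per dish. Next day they were stimulated with anti-human IgM (12 µg/mL, 10 min), then the medium was replaced with test nanomaterial (347, 174 µM) or reference inhibitor (20 µM) for 24 h. Lysed on ice in RIPA with protease/phosphatase inhibitors and EDTA, then BCA-normalised SDS-PAGE onto nitrocellulose. Primary antibodies 1:1000 overnight at 4°C, loading controls 1:2000, HRP secondary, chemiluminescence, densitometry. 4–5 experiments.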

In test [5] the test system is TLR8. The experiment in a line: mRNA expression. Format: cell-based, human. The note with it: RAJI cells, 24 h. In a few lines:
as §1

Test [6] has as its system ARID3A. Kind of test: mRNA expression. The format is cell-based, human. To be noted: RAJI cells, 30 µM ibrutinib, 24 h. The gist of the method:
as §1

Test [7] deals with NFAT. The experiment in a line: mRNA expression. Format: cell-based, human. To be noted: RAJI cells, 24 h. The gist of the method:
as §1

For test [8], the system named is calcium levels in RAJI cells. Kind of test: Calcium assay. Format: cell-based, human. To be noted: 24 h, HDGF 347 and 174 µM, ibrutinib 30 and 15 µM. In a few lines:
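RAJI cells seeded at 40,000/well and held 24 h at 37°C. Medium was replaced with test nanomaterial (347, 174 µM) or reference BTK inhibitor (30, 15 µM) for 24 h. Cells were washed in cold PBS, loaded with Fluo-4 AM (5 µM, 30 min, 37°C), washed, and resuspended in serum-free, phenol-red-free DMEM. Fluorescence read at ex 485/em 520 nm. ≥3 experiments, mean ± SD, ANOVA with Dunnett's test vs untreated.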

A word on the IC50: it is the concentration that gives 50% inhibition.

In the case of `C=CC(=O)N1CCC[C@@H](n2nc(-c3ccc(Oc4ccccc4)cc3)c3c(N)ncnc32)C1` [ibrutinib], in test [1], the BTK gene expression entry is on record as “increased”. For the same compound, the “Expression of p62” value in test [2] is “almost three-fold increase”. For the same compound, the IC50 in test [3] stood at 850 nM. Also, in test [4], the c-Myc protein expression result is given as “slight downregulation”. Also, the “Expression of TLR8” value in test [5] is on record as “significant decrease”. Also, in test [6], the “Expression of ARID3A” value is recorded as “almost two-fold downregulation”. Besides, in test [7], the “Expression of NFAT” value is recorded as “significant decrease”. For the same compound, in test [8], the Cellular calcium levels entry is listed as “drop dramatically”.
